Reference: ChEMBL document CHEMBL4033676, “Design, synthesis and biological evaluation of 3,4-dihydro-2(1H)-quinoline-O-alkylamine derivatives as new multipotent cholinesterase/monoamine oxidase inhibitors for the treatment of Alzheimer's disease” (Bioorg Med Chem, 2017)

Tests used:
[1] = physchem; settings: PAMPA
[2] = organism: Rattus norvegicus; assay: Selectivity index, ratio of IC50 for rat serum BuChE to IC50 for 5% rat cortex homogenate AChE
[3] = biological target: Acetylcholinesterase (Electrophorus electricus, UniProt O42275); assay: Inhibition of electric eel AChE using acetylthiocholine chloride as substrate after 15 mins by Ellman's method
[4] = biological target: Cholinesterase (Equus caballus, UniProt P81908); assay: Inhibition of equine serum BuChE using butyrylthiocholine chloride as substrate after 15 mins by Ellman's method
How it was run: (§1)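 Ellman assay. Equine serum or rat serum BuChE pre-incubated with test compound at various concentrations (DMSO <1%) in 0.1 M phosphate buffer pH 8.0 for 15 min at 37°C. DTNB (0.2%) added, absorbance read at 412 nm. Inhibition % = (1−Ai/Ac)×100. IC50 is the mean of three independent experiments, each run in triplicate.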

[5] = biological target: T1, Acetylcholinesterase (Rattus norvegicus, UniProt P37136)
T1 sequence (P37136 whole entry): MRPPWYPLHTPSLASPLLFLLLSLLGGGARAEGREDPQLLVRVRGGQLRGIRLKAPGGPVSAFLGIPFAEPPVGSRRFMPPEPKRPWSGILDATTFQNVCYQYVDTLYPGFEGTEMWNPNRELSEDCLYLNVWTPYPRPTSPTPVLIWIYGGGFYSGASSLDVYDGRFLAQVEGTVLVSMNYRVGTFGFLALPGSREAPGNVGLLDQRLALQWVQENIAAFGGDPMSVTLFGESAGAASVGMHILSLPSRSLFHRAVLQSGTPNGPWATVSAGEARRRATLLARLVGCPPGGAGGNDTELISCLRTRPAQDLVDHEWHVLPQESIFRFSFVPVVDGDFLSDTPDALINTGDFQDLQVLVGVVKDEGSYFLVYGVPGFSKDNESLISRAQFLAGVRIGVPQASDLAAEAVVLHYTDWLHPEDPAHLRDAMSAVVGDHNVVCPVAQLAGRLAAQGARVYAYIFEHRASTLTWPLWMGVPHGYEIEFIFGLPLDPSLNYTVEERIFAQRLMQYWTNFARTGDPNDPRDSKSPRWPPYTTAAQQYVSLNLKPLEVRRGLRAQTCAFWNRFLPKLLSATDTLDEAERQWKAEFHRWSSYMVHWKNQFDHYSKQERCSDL

[6] = Inhibition of rat serum BuChE using butyrylthiocholine chloride as substrate after 15 mins by Ellman's method
How it was run: as §1

[7] = Selectivity index, ratio of IC50 for equine serum BuChE to IC50 for electric eel AChE
[8] = biological target: T2, Amine oxidase [flavin-containing] A (Homo sapiens, UniProt P21397); assay: Inhibition of recombinant human MAO-A expressed in baculovirus infected BTI insect cells using kynuramine as substrate after 30 mins by fluorescence assay
T2 sequence (P21397 whole entry): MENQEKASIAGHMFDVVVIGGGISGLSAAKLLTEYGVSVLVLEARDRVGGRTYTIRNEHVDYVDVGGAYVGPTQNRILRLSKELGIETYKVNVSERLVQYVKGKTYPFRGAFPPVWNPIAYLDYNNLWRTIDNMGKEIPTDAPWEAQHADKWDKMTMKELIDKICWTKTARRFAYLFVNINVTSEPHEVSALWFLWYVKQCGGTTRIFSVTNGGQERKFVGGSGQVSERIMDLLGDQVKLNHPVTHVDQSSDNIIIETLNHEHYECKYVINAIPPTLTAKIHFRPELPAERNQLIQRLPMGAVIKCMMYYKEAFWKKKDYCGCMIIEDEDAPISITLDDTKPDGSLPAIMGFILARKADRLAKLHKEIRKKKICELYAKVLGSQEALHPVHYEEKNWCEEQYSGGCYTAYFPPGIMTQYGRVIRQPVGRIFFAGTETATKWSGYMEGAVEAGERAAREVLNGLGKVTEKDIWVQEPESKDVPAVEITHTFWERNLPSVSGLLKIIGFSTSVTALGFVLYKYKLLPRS

[9] = biological target: T3, Amine oxidase [flavin-containing] B (Homo sapiens, UniProt P27338); assay: biochemical; type: cell-based
T3 sequence (P27338 whole entry): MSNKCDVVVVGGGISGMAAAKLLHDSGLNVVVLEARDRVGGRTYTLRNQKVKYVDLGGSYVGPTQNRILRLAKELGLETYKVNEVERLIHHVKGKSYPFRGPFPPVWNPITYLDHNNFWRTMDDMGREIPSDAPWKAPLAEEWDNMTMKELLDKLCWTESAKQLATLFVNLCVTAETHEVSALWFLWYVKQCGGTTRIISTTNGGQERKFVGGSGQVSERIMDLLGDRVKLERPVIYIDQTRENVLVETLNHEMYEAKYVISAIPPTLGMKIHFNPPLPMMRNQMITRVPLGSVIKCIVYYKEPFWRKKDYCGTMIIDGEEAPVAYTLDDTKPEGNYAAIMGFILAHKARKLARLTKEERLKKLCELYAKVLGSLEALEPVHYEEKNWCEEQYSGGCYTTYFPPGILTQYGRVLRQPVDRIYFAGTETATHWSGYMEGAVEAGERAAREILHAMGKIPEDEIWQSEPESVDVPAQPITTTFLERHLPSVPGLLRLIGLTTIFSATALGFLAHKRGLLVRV

[10] = organism: Homo sapiens; assay: Selectivity index, ratio of IC50 for recombinant human MAO-B to IC50 for recombinant human MAO-A

Acetylcholinesterase (Electrophorus electricus, UniProt O42275), sequence (O42275 whole entry): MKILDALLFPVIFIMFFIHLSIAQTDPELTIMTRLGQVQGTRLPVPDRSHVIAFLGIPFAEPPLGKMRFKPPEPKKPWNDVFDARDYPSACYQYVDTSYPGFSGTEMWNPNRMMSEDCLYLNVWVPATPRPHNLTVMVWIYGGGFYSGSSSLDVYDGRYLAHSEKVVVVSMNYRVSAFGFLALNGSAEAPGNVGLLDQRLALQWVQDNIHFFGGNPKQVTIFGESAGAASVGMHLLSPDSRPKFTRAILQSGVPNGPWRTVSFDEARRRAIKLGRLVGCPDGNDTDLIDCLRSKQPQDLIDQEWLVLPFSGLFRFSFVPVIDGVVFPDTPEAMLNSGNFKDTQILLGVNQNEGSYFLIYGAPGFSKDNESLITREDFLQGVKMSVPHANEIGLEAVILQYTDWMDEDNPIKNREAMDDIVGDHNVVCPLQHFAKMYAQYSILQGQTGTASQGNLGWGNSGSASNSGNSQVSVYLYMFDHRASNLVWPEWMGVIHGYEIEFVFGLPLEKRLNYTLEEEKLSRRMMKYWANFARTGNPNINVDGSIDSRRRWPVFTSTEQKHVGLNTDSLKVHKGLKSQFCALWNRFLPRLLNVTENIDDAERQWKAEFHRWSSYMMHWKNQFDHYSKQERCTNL
Cholinesterase, sequence (P81908 whole entry): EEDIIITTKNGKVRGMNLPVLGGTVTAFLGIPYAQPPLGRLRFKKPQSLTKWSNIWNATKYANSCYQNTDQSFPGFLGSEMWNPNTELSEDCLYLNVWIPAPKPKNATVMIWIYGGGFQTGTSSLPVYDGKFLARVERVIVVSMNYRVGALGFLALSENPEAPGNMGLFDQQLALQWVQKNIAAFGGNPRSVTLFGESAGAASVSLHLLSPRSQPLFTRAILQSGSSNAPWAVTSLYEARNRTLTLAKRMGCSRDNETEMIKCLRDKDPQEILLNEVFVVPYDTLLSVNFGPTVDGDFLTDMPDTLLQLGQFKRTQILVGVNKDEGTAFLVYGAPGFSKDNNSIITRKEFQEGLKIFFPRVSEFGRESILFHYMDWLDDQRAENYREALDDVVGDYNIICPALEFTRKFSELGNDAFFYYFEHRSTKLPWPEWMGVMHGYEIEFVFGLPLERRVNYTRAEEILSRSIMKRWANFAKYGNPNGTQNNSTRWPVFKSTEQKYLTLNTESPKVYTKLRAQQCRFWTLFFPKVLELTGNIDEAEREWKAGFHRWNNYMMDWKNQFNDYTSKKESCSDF

**Q.** For `CN1C(C(=O)Nc2ccccn2)=C(O)c2ccccc2S1(=O)=O` [PIROXICAM], which Papp at 18 h, 100 ug/ml [1] is on record?
**A.** 0.72 to 2.5 ×10⁻⁶ cm/s

**Q.** With `CCn1cc(C(=O)O)c(=O)c2cc(F)c(N3CCNCC3)cc21` [NORFLOXACIN] as the compound, how does the Papp at 18 h, 100 ug/ml [1] read?
**A.** 0.1 to 0.42 ×10⁻⁶ cm/s

**Q.** Which Papp at 18 h, 100 ug/ml [1] does the source give for `Clc1cccc(Cl)c1N=C1NCCN1` [CLONIDINE] here?
**A.** 5.1 to 5.3 ×10⁻⁶ cm/s

**Q.** For `CCN(CC)CCCCOc1ccc2c(c1)NC(=O)CC2`, which Ratio IC50 [2] is on record?
**A.** 0.7

**Q.** What about the IC50 [3] of the same compound?
**A.** 5.1 µM

**Q.** And the IC50 [4]?
**A.** 7.7 µM

**Q.** What about the IC50 [5] of the same compound?
**A.** 14.5 µM

**Q.** And the IC50 [6]?
**A.** 9.5 µM

**Q.** And the Ratio IC50 [7]?
**A.** 1.5

**Q.** And the IC50 [8]?
**A.** 7.7 µM

**Q.** And the IC50 [9]?
**A.** 4 µM

**Q.** What about the Ratio IC50 [10] of the same compound?
**A.** 0.5

**Q.** For `O=C1CCc2ccc(OCCCCN3CCCCC3)cc2N1`, which Ratio IC50 [2] is on record?
**A.** 2

**Q.** What about the IC50 [3] of the same compound?
**A.** 11.8 µM

**Q.** What about the IC50 [4] of the same compound?
**A.** 15.7 µM

**Q.** What about the IC50 [5] of the same compound?
**A.** 11.6 µM

**Q.** And the IC50 [6]?
**A.** 22.8 µM

**Q.** And the Ratio IC50 [7]?
**A.** 1.3

**Q.** What about the IC50 [8] of the same compound?
**A.** 9.5 µM

**Q.** What about the IC50 [9] of the same compound?
**A.** 6.4 µM

**Q.** And the Ratio IC50 [10]?
**A.** 0.7

**Q.** For `CC(C)N1CCN(CCCCOc2ccc3c(c2)NC(=O)CC3)CC1`, which Ratio IC50 [2] is on record?
**A.** 1

**Q.** What about the IC50 [3] of the same compound?
**A.** 1 µM

**Q.** And the IC50 [4]?
**A.** 4.5 µM

**Q.** And the IC50 [5]?
**A.** 3.6 µM

**Q.** And the IC50 [6]?
**A.** 3.7 µM

**Q.** What about the Ratio IC50 [7] of the same compound?
**A.** 4.4

**Q.** What about the IC50 [8] of the same compound?
**A.** 14.3 µM

**Q.** What about the IC50 [9] of the same compound?
**A.** 7.6 µM

**Q.** And the Ratio IC50 [10]?
**A.** 0.5

**Q.** Which Ratio IC50 [2] does the source give for `O=C1CCc2ccc(OCCCCCCN3CCCCC3)cc2N1` here?
**A.** 4.5

**Q.** What about the IC50 [3] of the same compound?
**A.** 17.8 µM

**Q.** What about the IC50 [4] of the same compound?
**A.** 14.1 µM

**Q.** What about the IC50 [5] of the same compound?
**A.** 6 µM

**Q.** And the IC50 [6]?
**A.** 27.2 µM

**Q.** What about the Ratio IC50 [7] of the same compound?
**A.** 0.8

**Q.** And the IC50 [8]?
**A.** 9.4 µM

**Q.** And the IC50 [9]?
**A.** 31.7 µM

**Q.** And the Ratio IC50 [10]?
**A.** 3.4

**Q.** Which Ratio IC50 [2] does the source give for `C#CCN(CCCCCOc1ccc2c(c1)NC(=O)CC2)Cc1ccccc1` here?
**A.** 2.1

**Q.** What about the IC50 [3] of the same compound?
**A.** 19.4 µM

**Q.** And the IC50 [4]?
**A.** 7 µM

**Q.** What about the IC50 [5] of the same compound?
**A.** 14.3 µM

**Q.** And the IC50 [6]?
**A.** 29.6 µM

**Q.** What about the Ratio IC50 [7] of the same compound?
**A.** 0.4

**Q.** And the IC50 [8]?
**A.** 8.9 µM

**Q.** And the IC50 [9]?
**A.** 8.3 µM

**Q.** What about the Ratio IC50 [10] of the same compound?
**A.** 0.9

**Q.** For `CCN(CC)CCCCCOc1ccc2c(c1)NC(=O)CC2`, which Ratio IC50 [2] is on record?
**A.** 0.4

**Q.** What about the IC50 [3] of the same compound?
**A.** 8.2 µM

**Q.** What about the IC50 [4] of the same compound?
**A.** 21.9 µM

**Q.** And the IC50 [5]?
**A.** 34.1 µM

**Q.** And the IC50 [6]?
**A.** 14.7 µM

**Q.** And the Ratio IC50 [7]?
**A.** 2.7

**Q.** What about the IC50 [8] of the same compound?
**A.** 11.4 µM

**Q.** And the IC50 [9]?
**A.** 8.5 µM

**Q.** And the Ratio IC50 [10]?
**A.** 0.7

**Q.** What does the source list for `O=C1CCc2ccc(OCCCN3CCC(N4CCCC4)CC3)cc2N1`?
**A.** Ratio IC50 [2]: 1.3; IC50 [3]: 5.8 µM; IC50 [4]: 39.6 µM; IC50 [5]: 16 µM; IC50 [6]: 21.5 µM; Ratio IC50 [7]: 6.9; IC50 [8]: 9.6 µM; IC50 [9]: 19.2 µM; Ratio IC50 [10]: 2

**Q.** What does the source list for `C#CCN(CCCCCCOc1ccc2c(c1)NC(=O)CC2)Cc1ccccc1`?
**A.** Ratio IC50 [2]: 1.9; IC50 [3]: 13.7 µM; IC50 [4]: 2.4 µM; IC50 [5]: 13 µM; IC50 [6]: 24.5 µM; Ratio IC50 [7]: 0.2; IC50 [8]: 1 µM; IC50 [9]: 3.8 µM; Ratio IC50 [10]: 3.8

**Q.** For `O=C1CCc2ccc(OCCCN3CCN(Cc4ccccc4)CC3)cc2N1`, which Ratio IC50 [2] is on record?
**A.** 2.7

**Q.** What about the IC50 [3] of the same compound?
**A.** 1.3 µM

**Q.** And the IC50 [4]?
**A.** 19.4 µM

**Q.** What about the IC50 [5] of the same compound?
**A.** 12.6 µM

**Q.** And the IC50 [6]?
**A.** 34.2 µM

**Q.** And the Ratio IC50 [7]?
**A.** 14.9

**Q.** What about the IC50 [8] of the same compound?
**A.** 6.6 µM

**Q.** What about the IC50 [9] of the same compound?
**A.** 21.8 µM

**Q.** What about the Ratio IC50 [10] of the same compound?
**A.** 3.3
